Experimental data taken from ChEMBL document CHEMBL3397040, “Synthesis and antitumor activity of novel per-butyrylated glycosides of podophyllotoxin and its derivatives” (Bioorg Med Chem, 2015).

Assays:
Assay type in all cases: functional, cell-based
[1] = Anticancer activity against human SMMC7721 cells after 48 hrs by MTT assay; details: SMMC-7721, 48 h
Summary of the method: (§1)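 Cells grown in RPMI-1640 or DMEM with 10% FBS at 37 °C, 5% CO2. Seeded at 1 × 10^5 cells/mL in 100 µL per well. Adherent lines were allowed to attach for 12 h before drug; suspension cells were seeded just before drug. Triplicate exposure to a range of compound concentrations for 48 h. MTT (100 µg/well) was added for 4 h at 37 °C, cells lysed with SDS, and OD read at 595 nm.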

[2] = Anticancer activity against human HL60 cells after 48 hrs by MTT assay; details: HL-60, 48 h; summary of the method: as §1
SW480 = experiment: Anticancer activity against human SW480 cells after 48 hrs by MTT assay; details: SW480, 48 h; summary of the method: as §1
MCF7 = experiment: Anticancer activity against human MCF7 cells after 48 hrs by MTT assay; details: MCF7, 48 h; summary of the method: as §1
A549 = experiment: Anticancer activity against human A549 cells after 48 hrs by MTT assay; details: A549, 48 h; summary of the method: as §1

CCCC(=O)OC[C@H]1O[C@H](O[C@@H]2c3cc4c(cc3[C@@H](c3cc(OC)c(OC)c(OC)c3)[C@H]3C(=O)OC[C@@H]32)OCO4)[C@H](OC(=O)CCC)[C@@H](OC(=O)CCC)[C@@H]1OC(=O)CCC
IC50 [1]: > 40 µM | IC50 [2]: > 40 µM | IC50 (SW480): > 40 µM | IC50 (MCF7): > 40 µM | IC50 (A549): > 40 µM

CCCC(=O)OC[C@H]1O[C@H](O[C@@H]2c3cc4c(cc3[C@@H](c3cc(OC)c(OC)c(OC)c3)[C@H]3C(=O)OC[C@@H]32)OCO4)[C@H](OC(=O)CCC)[C@@H](OC(=O)CCC)[C@H]1OC(=O)CCC
IC50 [1]: 0.62 µM | IC50 [2]: 0.14 µM | IC50 (SW480): 1.65 µM | IC50 (MCF7): 1.27 µM | IC50 (A549): 0.61 µM

CCCC(=O)OC[C@H]1O[C@H](O[C@@H]2c3cc4c(cc3[C@@H](c3cc(OC)c(OC)c(OC)c3)[C@H]3C(=O)OC[C@@H]32)OCO4)[C@@H](OC(=O)CCC)[C@@H](OC(=O)CCC)[C@@H]1OC(=O)CCC
IC50 [1]: > 40 µM | IC50 [2]: > 40 µM | IC50 (SW480): > 40 µM | IC50 (MCF7): > 40 µM | IC50 (A549): > 40 µM

CCCC(=O)O[C@@H]1[C@@H](OC(=O)CCC)[C@H](C)O[C@@H](O[C@@H]2c3cc4c(cc3[C@@H](c3cc(OC)c(OC)c(OC)c3)[C@H]3C(=O)OC[C@@H]32)OCO4)[C@@H]1OC(=O)CCC
IC50 [1]: 15.2 µM | IC50 [2]: 5.32 µM | IC50 (SW480): 16.8 µM | IC50 (MCF7): 13.5 µM | IC50 (A549): 7.62 µM

CCCC(=O)O[C@@H]1[C@@H](O[C@@H]2c3cc4c(cc3[C@@H](c3cc(OC)c(OC)c(OC)c3)[C@H]3C(=O)OC[C@@H]32)OCO4)OC[C@@H](OC(=O)CCC)[C@@H]1OC(=O)CCC
IC50 [1]: 0.78 µM | IC50 [2]: 0.6 µM | IC50 (SW480): 1.11 µM | IC50 (MCF7): 1.42 µM | IC50 (A549): 0.61 µM

CCCC(=O)OC[C@H]1O[C@H](O[C@H]2[C@H](OC(=O)CCC)[C@@H](OC(=O)CCC)[C@@H](O[C@@H]3c4cc5c(cc4[C@@H](c4cc(OC)c(OC)c(OC)c4)[C@H]4C(=O)OC[C@@H]43)OCO5)O[C@@H]2COC(=O)CCC)[C@H](OC(=O)CCC)[C@@H](OC(=O)CCC)[C@@H]1OC(=O)CCC
IC50 [1]: > 40 µM | IC50 [2]: > 40 µM | IC50 (SW480): > 40 µM | IC50 (MCF7): > 40 µM | IC50 (A549): > 40 µM

CCCC(=O)OC[C@H]1O[C@@H](O[C@H]2[C@H](OC(=O)CCC)[C@@H](OC(=O)CCC)[C@@H](O[C@@H]3c4cc5c(cc4[C@@H](c4cc(OC)c(OC)c(OC)c4)[C@H]4C(=O)OC[C@@H]43)OCO5)O[C@@H]2COC(=O)CCC)[C@H](OC(=O)CCC)[C@@H](OC(=O)CCC)[C@H]1OC(=O)CCC
IC50 [1]: > 40 µM | IC50 [2]: > 40 µM | IC50 (SW480): > 40 µM | IC50 (MCF7): > 40 µM | IC50 (A549): > 40 µM

CCCC(=O)OC[C@H]1O[C@H](O[C@@H]2c3cc4c(cc3[C@@H](c3cc(OC)c(O)c(OC)c3)[C@H]3C(=O)OC[C@@H]32)OCO4)[C@H](OC(=O)CCC)[C@@H](OC(=O)CCC)[C@@H]1OC(=O)CCC
IC50 [1]: 16.8 µM | IC50 [2]: 16.9 µM | IC50 (SW480): 38.7 µM | IC50 (MCF7): 39.1 µM | IC50 (A549): 16 µM

CCCC(=O)OC[C@H]1O[C@H](O[C@@H]2c3cc4c(cc3[C@@H](c3cc(OC)c(O)c(OC)c3)[C@H]3C(=O)OC[C@@H]32)OCO4)[C@H](OC(=O)CCC)[C@@H](OC(=O)CCC)[C@H]1OC(=O)CCC
IC50 [1]: 3.78 µM | IC50 [2]: 4.89 µM | IC50 (SW480): 10.7 µM | IC50 (MCF7): 5.67 µM | IC50 (A549): 5.7 µM

CCCC(=O)OC[C@H]1O[C@H](O[C@@H]2c3cc4c(cc3[C@@H](c3cc(OC)c(O)c(OC)c3)[C@H]3C(=O)OC[C@@H]32)OCO4)[C@@H](OC(=O)CCC)[C@@H](OC(=O)CCC)[C@@H]1OC(=O)CCC
IC50 [1]: 3.84 µM | IC50 [2]: 2.71 µM | IC50 (SW480): 4.85 µM | IC50 (MCF7): 7.5 µM | IC50 (A549): 3.1 µM

CCCC(=O)O[C@@H]1[C@@H](OC(=O)CCC)[C@H](C)O[C@@H](O[C@@H]2c3cc4c(cc3[C@@H](c3cc(OC)c(O)c(OC)c3)[C@H]3C(=O)OC[C@@H]32)OCO4)[C@@H]1OC(=O)CCC
IC50 [1]: 2.68 µM | IC50 [2]: 2.54 µM | IC50 (SW480): 5.05 µM | IC50 (MCF7): 4.71 µM | IC50 (A549): 3.52 µM

CCCC(=O)O[C@@H]1[C@@H](O[C@@H]2c3cc4c(cc3[C@@H](c3cc(OC)c(O)c(OC)c3)[C@H]3C(=O)OC[C@@H]32)OCO4)OC[C@@H](OC(=O)CCC)[C@@H]1OC(=O)CCC
IC50 [1]: 17.1 µM | IC50 [2]: 26.5 µM | IC50 (SW480): > 40 µM | IC50 (MCF7): 29.3 µM | IC50 (A549): 23.2 µM

CCCC(=O)OC[C@H]1O[C@H](O[C@H]2[C@H](OC(=O)CCC)[C@@H](OC(=O)CCC)[C@@H](O[C@@H]3c4cc5c(cc4[C@@H](c4cc(OC)c(O)c(OC)c4)[C@H]4C(=O)OC[C@@H]43)OCO5)O[C@@H]2COC(=O)CCC)[C@H](OC(=O)CCC)[C@@H](OC(=O)CCC)[C@@H]1OC(=O)CCC
IC50 [1]: > 40 µM | IC50 [2]: > 40 µM | IC50 (SW480): > 40 µM | IC50 (MCF7): > 40 µM | IC50 (A549): > 40 µM

CCCC(=O)OC[C@H]1O[C@@H](O[C@H]2[C@H](OC(=O)CCC)[C@@H](OC(=O)CCC)[C@@H](O[C@@H]3c4cc5c(cc4[C@@H](c4cc(OC)c(O)c(OC)c4)[C@H]4C(=O)OC[C@@H]43)OCO5)O[C@@H]2COC(=O)CCC)[C@H](OC(=O)CCC)[C@@H](OC(=O)CCC)[C@H]1OC(=O)CCC
IC50 [1]: 20.2 µM | IC50 [2]: 9.59 µM | IC50 (SW480): > 40 µM | IC50 (MCF7): > 40 µM | IC50 (A549): 18.6 µM

CCCC(=O)OC[C@H]1O[C@@H](O[C@@H]2c3cc4c(cc3[C@@H](c3cc(OC)c(OC)c(OC)c3)[C@H]3C(=O)OC[C@@H]32)OCO4)[C@H](OC(=O)CCC)[C@@H](OC(=O)CCC)[C@@H]1OC(=O)CCC
IC50 [1]: 0.83 µM | IC50 [2]: 0.61 µM | IC50 (SW480): 1.26 µM | IC50 (MCF7): 1.69 µM | IC50 (A549): 1.12 µM

CCCC(=O)OC[C@H]1O[C@@H](O[C@@H]2c3cc4c(cc3[C@@H](c3cc(OC)c(OC)c(OC)c3)[C@H]3C(=O)OC[C@@H]32)OCO4)[C@H](OC(=O)CCC)[C@@H](OC(=O)CCC)[C@H]1OC(=O)CCC
IC50 [1]: 18.1 µM | IC50 [2]: 3.15 µM | IC50 (SW480): 26.5 µM | IC50 (MCF7): 22.1 µM | IC50 (A549): 17.8 µM

COc1cc([C@@H]2c3cc4c(cc3[C@@H](O[C@@H]3O[C@@H]5CO[C@@H](C)O[C@H]5[C@H](O)[C@H]3O)[C@H]3COC(=O)[C@H]23)OCO4)cc(OC)c1O [ETOPOSIDE]
IC50 [1]: 8.12 µM | IC50 [2]: 0.31 µM | IC50 (SW480): 17.1 µM | IC50 (MCF7): 32.8 µM | IC50 (A549): 11.9 µM
